Reference: ChEMBL document CHEMBL3856209, “Novel pyrazolopyridine derivatives as potential angiogenesis inhibitors: Synthesis, biological evaluation and transcriptome-based mechanistic analysis” (Eur J Med Chem, 2016)
The source made the active and inactive calls.

Key:
[1] = tested on: HUVEC; assay: Effect on CKS2 gene expression in serum-starved HUVEC after 24 hrs by microarray analysis relative to control; format: functional, Homo sapiens
Procedure, shortened: (§1)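 Confluent, serum-starved HUVEC (pooled from 3–5 donors, passage ≤4) treated with 2 μM compound or vehicle with 2.5% FBS for 6 h or 24 h. Total RNA hybridized to Illumina Human-HT12 arrays. Data were background-corrected, vst-transformed and rsn-normalized. Hits called by moderated paired t-test versus DMSO-treated cells, p < 0.05 and log2 fold change >|0.5|.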

[2] = tested on: HUVEC; assay: Effect on CDC20 gene expression in serum-starved HUVEC after 6 hrs by microarray analysis relative to control; format: functional, Homo sapiens
Procedure, shortened: (§2)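 Serum-starved confluent HUVEC treated with 2 μM compound or DMSO in 2.5% FBS for 6 h or 24 h; RNA hybridized to Illumina Human-HT12 arrays. Data background-corrected, vst-transformed and rsn-normalized. Differential probes called by moderated paired t-test (limma) at p < 0.05 and log2 fold change >|0.5| vs DMSO.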

[3] = tested on: HUVEC; assay: Effect on GPR116 gene expression in serum-starved HUVEC after 6 hrs by microarray analysis relative to control; format: functional, Homo sapiens; procedure, shortened: as §1
[4] = tested on: HUVEC; assay: Effect on CDCA5 gene expression in serum-starved HUVEC after 6 hrs by microarray analysis relative to control; format: functional, Homo sapiens; procedure, shortened: as §2
[5] = tested on: HUVEC; assay: Effect on CD46 gene expression in serum-starved HUVEC after 6 hrs by microarray analysis relative to control; format: functional, Homo sapiens; procedure, shortened: as §2
[6] = tested on: HUVEC; assay: Effect on CCNA2 gene expression in serum-starved HUVEC after 6 hrs by microarray analysis relative to control; format: functional, Homo sapiens; procedure, shortened: as §2
[7] = tested on: HUVEC; assay: Effect on ANKRD1 gene expression in serum-starved HUVEC after 24 hrs by microarray analysis relative to control; format: functional, Homo sapiens; procedure, shortened: as §2
[8] = tested on: HUVEC; assay: Effect on TP53INP2 gene expression in serum-starved HUVEC after 6 hrs by microarray analysis relative to control; format: functional, Homo sapiens
[9] = tested on: HUVEC; assay: Effect on ACLY gene expression in serum-starved HUVEC after 6 hrs by microarray analysis relative to control; format: functional, Homo sapiens; procedure, shortened: as §2
[10] = tested on: HUVEC; assay: Effect on MYLIP gene expression in serum-starved HUVEC after 24 hrs by microarray analysis relative to control; format: functional, Homo sapiens
Procedure, shortened: (§3)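 Serum-starved confluent HUVEC (pooled from 3–5 donors, passage ≤4) were treated with 2 μM compound or vehicle in 2.5% FBS for 6 h or 24 h, and total RNA was isolated. Hybridization was on Illumina Human-HT12. Data were processed with bgAdjust, vst and rsn normalization. Changes versus DMSO were called by moderated paired t-test at p < 0.05 and |log2 fold change| > 0.5.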

[11] = tested on: HUVEC; assay: Effect on LPIN1 gene expression in serum-starved HUVEC after 24 hrs by microarray analysis relative to control; format: functional, Homo sapiens
[12] = tested on: HUVEC; assay: Effect on RN7SK gene expression in serum-starved HUVEC after 6 hrs by microarray analysis relative to control; format: functional, Homo sapiens
[13] = tested on: HUVEC; assay: Effect on CTHRC1 gene expression in serum-starved HUVEC after 6 hrs by microarray analysis relative to control; format: functional, Homo sapiens; procedure, shortened: as §1
[14] = tested on: HUVEC; assay: Effect on LMNB2 gene expression in serum-starved HUVEC after 6 hrs by microarray analysis relative to control; format: functional, Homo sapiens; procedure, shortened: as §3
[15] = tested on: HUVEC; assay: Effect on ACSS2 gene expression in serum-starved HUVEC after 6 hrs by microarray analysis relative to control; format: functional, Homo sapiens; procedure, shortened: as §2
[16] = tested on: HUVEC; assay: Effect on CYP26B1 gene expression in serum-starved HUVEC after 6 hrs by microarray analysis relative to control; format: functional, Homo sapiens; procedure, shortened: as §1
[17] = tested on: HUVEC; assay: Effect on TUBB2B gene expression in serum-starved HUVEC after 24 hrs by microarray analysis relative to control; format: functional, Homo sapiens
[18] = tested on: HUVEC; assay: Effect on CDC25C gene expression in serum-starved HUVEC after 6 hrs by microarray analysis relative to control; format: functional, Homo sapiens
Procedure, shortened: (§4)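 Confluent serum-starved HUVEC (primary, pooled from 3–5 donors, passage ≤4) treated with 2 μM compound or DMSO vehicle in 2.5% FBS for 6 h or 24 h. Total RNA hybridized to Illumina Human-HT12 arrays, background-corrected, vst-transformed and rsn-normalized. Differential expression versus DMSO by moderated paired t-test (p < 0.05, |log2 fold change| > 0.5).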

[19] = tested on: HUVEC; assay: Effect on ASAP1 gene expression in serum-starved HUVEC after 24 hrs by microarray analysis relative to control; format: functional, Homo sapiens
Procedure, shortened: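 Serum-starved confluent HUVEC (primary, pooled from 3–5 donors, passage ≤4) treated with 2 μM test compound or DMSO vehicle (working dilutions ≤0.1% v/v) in presence of 2.5% FBS for 6 h or 24 h; total RNA hybridized to Illumina Human-HT12 arrays; background correction, vst, rsn normalization; moderated paired t-test versus DMSO, thresholds p < 0.05 and log2 fold change >|0.5|.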

[20] = tested on: HUVEC; assay: Effect on HLA-DPA1 gene expression in serum-starved HUVEC after 6 hrs by microarray analysis relative to control; format: functional, Homo sapiens; procedure, shortened: as §1
[21] = tested on: HUVEC; assay: Effect on ALDOC gene expression in serum-starved HUVEC after 6 hrs by microarray analysis relative to control; format: functional, Homo sapiens; procedure, shortened: as §2
[22] = tested on: HUVEC; assay: Effect on RNU1-1 gene expression in serum-starved HUVEC after 6 hrs by microarray analysis relative to control; format: functional, Homo sapiens
[23] = tested on: HUVEC; assay: Effect on NSDHL gene expression in serum-starved HUVEC after 24 hrs by microarray analysis relative to control; format: functional, Homo sapiens
[24] = Upregulation of HMGCS1 gene expression in serum-starved HUVEC at 2 uM after 24 hrs by qRT-PCR analysis; format: functional, cell-based; conditions: Homo sapiens
[25] = tested on: HUVEC; assay: Effect on MYLIP gene expression in serum-starved HUVEC after 6 hrs by microarray analysis relative to control; format: functional, Homo sapiens
[26] = tested on: HUVEC; assay: Effect on SPRY4 gene expression in serum-starved HUVEC after 24 hrs by microarray analysis relative to control; format: functional, Homo sapiens
[27] = tested on: HUVEC; assay: Effect on PLA2G4C gene expression in serum-starved HUVEC after 6 hrs by microarray analysis relative to control; format: functional, Homo sapiens; procedure, shortened: as §3
[28] = tested on: HUVEC; assay: Effect on GINS2 gene expression in serum-starved HUVEC after 24 hrs by microarray analysis relative to control; format: functional, Homo sapiens; procedure, shortened: as §1
[29] = tested on: HUVEC; assay: Effect on FAM198B gene expression in serum-starved HUVEC after 6 hrs by microarray analysis relative to control; format: functional, Homo sapiens; procedure, shortened: as §4
[30] = tested on: HUVEC; assay: Effect on ESM1 gene expression in serum-starved HUVEC after 24 hrs by microarray analysis relative to control; format: functional, Homo sapiens; procedure, shortened: as §4
[31] = tested on: HUVEC; assay: Effect on PODXL gene expression in serum-starved HUVEC after 24 hrs by microarray analysis relative to control; format: functional, Homo sapiens; procedure, shortened: as §3
[32] = tested on: HUVEC; assay: Effect on HLA-DPA1 gene expression in serum-starved HUVEC after 24 hrs by microarray analysis relative to control; format: functional, Homo sapiens; procedure, shortened: as §1
[33] = tested on: HUVEC; assay: Effect on CYTL1 gene expression in serum-starved HUVEC after 6 hrs by microarray analysis relative to control; format: functional, Homo sapiens; procedure, shortened: as §4
[34] = tested on: HUVEC; assay: Effect on RNA18S5 gene expression in serum-starved HUVEC after 6 hrs by microarray analysis relative to control; format: functional, Homo sapiens
[35] = tested on: HUVEC; assay: Effect on SND1-IT1 gene expression in serum-starved HUVEC after 6 hrs by microarray analysis relative to control; format: functional, Homo sapiens
[36] = tested on: HUVEC; assay: Effect on SND1-IT1 gene expression in serum-starved HUVEC after 24 hrs by microarray analysis relative to control; format: functional, Homo sapiens
[37] = tested on: HUVEC; assay: Effect on GANAB gene expression in serum-starved HUVEC after 6 hrs by microarray analysis relative to control; format: functional, Homo sapiens; procedure, shortened: as §1
[38] = tested on: HUVEC; assay: Effect on KIF22 gene expression in serum-starved HUVEC after 24 hrs by microarray analysis relative to control; format: functional, Homo sapiens; procedure, shortened: as §1

## COc1ccc(Cn2nc(-c3ccccc3)c3cc(Cl)nc(N4CCNCC4)c32)cc1
[1]
  log2FC: -0.5724
[2]
  fold change (FC): 0.127

## COc1ccc(Cn2nc(-c3ccccc3)c3cc(Nc4ccc(N5CCN(C)CC5)cc4)nc(N4CCN(C)CC4)c32)cc1
[3]
  fold change (FC): 0.1625
[4]
  fold change (FC): 0.0694
[5]
  fold change (FC): 0.3593
[6]
  log2FC: -0.1788
[7]
  log2FC: 0.2203
[8]
  log2FC: 0.0911
[9]
  fold change (FC): 0.4312
[10]
  log2FC: -0.2675
[11]
  log2FC: 0.8618
[12]
  log2FC: -0.8368
[13]
  log2FC: -0.0221
[14]
  fold change (FC): 0.1414
[15]
  fold change (FC): 0.2037
[16]
  log2FC: -0.3941
[17]
  log2FC: 0.8576
[18]
  fold change (FC): -0.0013
[19]
  fold change (FC): 0.1181
[20]
  fold change (FC): 0.6583
[21]
  fold change (FC): 0.067
[22]
  fold change (FC): -0.6255
[23]
  log2FC: 1.1565
[24]
  Activity: Active
[25]
  fold change (FC): -0.5593
[26]
  fold change (FC): 0.9471
[27]
  fold change (FC): 0.3857
[28]
  log2FC: -0.5372
[29]
  fold change (FC): 0.7445
[30]
  fold change (FC): 0.8252
[31]
  log2FC: 0.6696
[32]
  log2FC: -0.863
[33]
  fold change (FC): 0.0261

## COc1ccc(Cn2nc(-c3ccccc3)c3cc(Nc4ccc(N5CCN(C)CC5)cc4)nc(N4CCNCC4)c32)cc1
[34]
  log2FC: -0.2889
[35]
  log2FC: -0.0103
[36]
  log2FC: 0.603
[37]
  log2FC: -0.1113
[38]
  log2FC: -0.5297
